pIC50: −log10 of the molar value.

By pIC50 is commonly meant the negative decadic logarithm of the IC50, by convention in mol/L. For orientation: half-life means how long it takes for the measured level to halve. Read a high half-life as slow loss.

In data set [1] the target is Vascular endothelial growth factor receptor 2 (Homo sapiens, UniProt P35968). Description: Inhibition of recombinant VEGFR2 kinase domain (unknown origin). The gist of the method:
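In vitro kinase assay using purified recombinant VEGFR-2 kinase domain; IC50 determined.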

Data set [2] is filed under the species Homo sapiens. Description: Selectivity ratio of IC50 for recombinant VEGFR2 (unknown origin) to IC50 for recombinant MET (unknown origin). The method, boiled down: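 In vitro enzyme assays used purified recombinant MET and VEGFR-2 kinase domains, each tested separately. IC50 values are in nM. The ratio divides the VEGFR-2 enzyme IC50 by the MET enzyme IC50.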

For data set [3], the target named is T1, Hepatocyte growth factor receptor (Homo sapiens, UniProt P08581). Description: Inhibition of recombinant MET kinase domain (unknown origin).
A short description of data set [4]: Half life in human liver microsomes. In kind it is ADME, Microsome. For orientation: Liver microsomes are a subcellular fraction often used to study metabolism.
For data set [5], the target named is T1, Hepatocyte growth factor receptor. Description: Inhibition of MET in human MKN-45 cells assessed as reduction in HGF-mediated autophosphorylation. In kind it is cell-based.

Vascular endothelial growth factor receptor 2, sequence (P35968 whole entry, the tested form may be a part): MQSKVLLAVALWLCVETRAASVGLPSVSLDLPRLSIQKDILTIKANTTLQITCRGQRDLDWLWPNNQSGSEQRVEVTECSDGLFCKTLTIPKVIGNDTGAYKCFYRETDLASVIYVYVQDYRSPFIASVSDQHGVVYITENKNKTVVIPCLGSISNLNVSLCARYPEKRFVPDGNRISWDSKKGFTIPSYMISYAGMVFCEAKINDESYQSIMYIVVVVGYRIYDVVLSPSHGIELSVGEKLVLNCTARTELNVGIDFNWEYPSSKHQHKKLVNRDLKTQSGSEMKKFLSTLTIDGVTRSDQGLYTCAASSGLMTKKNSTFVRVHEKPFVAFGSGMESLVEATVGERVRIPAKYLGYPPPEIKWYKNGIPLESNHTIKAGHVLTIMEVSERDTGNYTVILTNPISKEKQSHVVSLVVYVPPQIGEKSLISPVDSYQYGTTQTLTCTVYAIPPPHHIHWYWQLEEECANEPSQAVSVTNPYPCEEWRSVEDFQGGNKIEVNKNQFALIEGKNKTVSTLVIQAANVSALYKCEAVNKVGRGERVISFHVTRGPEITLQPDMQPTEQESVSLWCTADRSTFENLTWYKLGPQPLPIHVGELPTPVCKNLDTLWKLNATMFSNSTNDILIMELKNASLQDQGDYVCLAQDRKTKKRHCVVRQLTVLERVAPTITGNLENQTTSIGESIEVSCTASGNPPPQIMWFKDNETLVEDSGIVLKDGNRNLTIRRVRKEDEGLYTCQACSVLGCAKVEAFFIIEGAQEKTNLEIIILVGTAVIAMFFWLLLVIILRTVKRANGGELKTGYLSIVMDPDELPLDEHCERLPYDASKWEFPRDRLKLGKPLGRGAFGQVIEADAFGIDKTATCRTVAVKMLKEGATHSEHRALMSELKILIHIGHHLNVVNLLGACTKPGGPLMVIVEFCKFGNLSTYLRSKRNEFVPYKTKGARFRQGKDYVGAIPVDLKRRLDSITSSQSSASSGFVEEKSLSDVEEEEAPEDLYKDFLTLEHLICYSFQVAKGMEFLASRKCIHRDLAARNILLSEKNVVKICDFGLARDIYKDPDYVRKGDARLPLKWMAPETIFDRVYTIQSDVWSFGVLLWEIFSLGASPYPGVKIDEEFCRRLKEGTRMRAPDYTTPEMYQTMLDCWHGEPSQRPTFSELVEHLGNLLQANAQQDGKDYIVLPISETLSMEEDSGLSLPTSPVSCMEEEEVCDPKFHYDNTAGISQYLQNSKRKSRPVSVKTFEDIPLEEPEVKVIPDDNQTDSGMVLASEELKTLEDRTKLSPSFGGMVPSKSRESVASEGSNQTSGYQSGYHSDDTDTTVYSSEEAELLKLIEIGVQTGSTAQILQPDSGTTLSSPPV
T1 sequence (P08581 whole entry, the tested form may be a part): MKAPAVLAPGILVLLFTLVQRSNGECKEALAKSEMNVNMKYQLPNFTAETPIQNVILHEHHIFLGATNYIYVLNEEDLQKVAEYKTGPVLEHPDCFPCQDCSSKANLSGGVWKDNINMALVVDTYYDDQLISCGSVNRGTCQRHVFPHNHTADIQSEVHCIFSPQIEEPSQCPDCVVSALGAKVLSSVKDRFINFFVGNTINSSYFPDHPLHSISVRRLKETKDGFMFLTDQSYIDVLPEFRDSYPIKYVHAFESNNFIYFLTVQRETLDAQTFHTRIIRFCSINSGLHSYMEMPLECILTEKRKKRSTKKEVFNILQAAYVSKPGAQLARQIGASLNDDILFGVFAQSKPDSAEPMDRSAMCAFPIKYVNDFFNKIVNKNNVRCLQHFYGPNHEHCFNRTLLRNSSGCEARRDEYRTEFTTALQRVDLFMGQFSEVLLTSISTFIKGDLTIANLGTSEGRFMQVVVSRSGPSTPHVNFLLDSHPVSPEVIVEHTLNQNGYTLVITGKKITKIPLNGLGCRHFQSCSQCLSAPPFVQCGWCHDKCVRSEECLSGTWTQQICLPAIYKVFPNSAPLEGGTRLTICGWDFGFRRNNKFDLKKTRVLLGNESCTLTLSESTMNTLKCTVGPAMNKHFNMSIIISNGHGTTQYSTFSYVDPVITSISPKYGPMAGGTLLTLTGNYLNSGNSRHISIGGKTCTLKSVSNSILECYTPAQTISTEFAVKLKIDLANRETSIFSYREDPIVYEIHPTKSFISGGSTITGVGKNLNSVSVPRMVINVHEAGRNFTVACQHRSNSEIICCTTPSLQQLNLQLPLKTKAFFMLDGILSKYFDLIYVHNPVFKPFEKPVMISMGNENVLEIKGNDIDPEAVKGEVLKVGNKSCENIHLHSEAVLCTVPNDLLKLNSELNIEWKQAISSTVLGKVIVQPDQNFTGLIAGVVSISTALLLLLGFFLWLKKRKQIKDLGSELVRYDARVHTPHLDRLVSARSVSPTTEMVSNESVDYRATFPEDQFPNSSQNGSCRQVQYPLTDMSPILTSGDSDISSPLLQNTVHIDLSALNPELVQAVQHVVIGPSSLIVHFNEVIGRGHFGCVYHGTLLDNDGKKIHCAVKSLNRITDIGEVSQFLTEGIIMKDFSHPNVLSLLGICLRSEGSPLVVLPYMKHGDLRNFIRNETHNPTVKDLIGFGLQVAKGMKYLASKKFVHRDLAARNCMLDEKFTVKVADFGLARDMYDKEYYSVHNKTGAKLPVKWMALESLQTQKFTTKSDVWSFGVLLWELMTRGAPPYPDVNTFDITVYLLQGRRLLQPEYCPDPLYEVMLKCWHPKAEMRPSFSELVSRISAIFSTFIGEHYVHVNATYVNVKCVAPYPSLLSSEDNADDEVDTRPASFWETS

As to `CCn1cc(-c2ccc(F)cc2)c(=O)c2c(Nc3ccc(Oc4ncnc5cc(OC)c(OC)cc45)c(F)c3)nccc21`, the pIC50 in data set [1] was < 5.52; in data set [3] it was 7.54. In addition, in data set [2], the Ratio IC50 is > 275.

`COCCOc1cc2c(Oc3ccc(Nc4nccc5[nH]cc(-c6ccc(F)cc6)c(=O)c45)cc3F)ncnc2cc1OC`: the pIC50 in data set [1] is 7.01; in data set [3], 7.44.

Take `COc1cc2c(Oc3ccc(Nc4nccc5[nH]cc(-c6ccc(F)cc6)c(=O)c45)cc3F)ncnc2cc1OCCO.Cc1ccc(S(=O)(=O)O)cc1`: the pIC50 in data set [1] is 7.66; in data set [3], 7.86. Further, the half-life in data set [4] is 3.85 h.

On to `COc1cc2ncnc(Oc3ccc(Nc4nccc5c4c(=O)c(-c4ccc(F)cc4)cn5C)cc3F)c2cc1OC`, for which the negative-log IC50 (pIC50) in data set [1] was < 5.52; in data set [5], 7.08; in data set [3], 8.15. Moreover, in data set [4], the half-life amounted to 4.27 h. Further, the Ratio IC50 in data set [2] is > 422.

`COc1cc2ncnc(Oc3ccc(Nc4nccc5[nH]cc(-c6ccc(F)cc6)c(=O)c45)cc3F)c2cc1OCCCN1CCCCC1`: the values for the negative-log IC50 (pIC50) in data set [1] and in data set [3] were 6.68 and 7.81, respectively.

For the molecule `COCCn1cc(-c2ccc(F)cc2)c(=O)c2c(Nc3ccc(Oc4ncnc5cc(OC)c(OC)cc45)c(F)c3)nccc21`, the pIC50 was < 5.52 in data set [1] and 6.79 in data set [3].

`CCN(CC)CCCOc1cc2c(Oc3ccc(Nc4nccc5[nH]cc(-c6ccc(F)cc6)c(=O)c45)cc3F)ncnc2cc1OC`: the negative logarithm of the IC50 (pIC50) is 6.79 in data set [1], 6.40 in data set [5] and 8.03 in data set [3].

As for `COc1cc2c(Oc3ccc(Nc4nccc5[nH]cc(-c6ccc(F)cc6)c(=O)c45)cc3F)ncnc2cc1OCC(C)(C)O`, the pIC50 in data set [1] was 7.03; in data set [3], 7.19.

Regarding `COc1cc2ncnc(Oc3ccc(Nc4nccc5c4c(=O)c(-c4ccc(F)cc4)cn5CC(=O)c4ccccc4)cc3F)c2cc1OC`, the negative logarithm of the IC50 (pIC50) in data set [1] is < 5.52; in data set [3], 6.71.

As for `COc1cc2c(Oc3ccc(Nc4nccc5[nH]cc(-c6ccc(F)cc6)c(=O)c45)cc3F)ncnc2cc1OCC1CCN(C)CC1`, the pIC50 in data set [1] was 7.48; in data set [3] it was 7.81.

Consider `COc1cc2c(Oc3ccc(Nc4nccc5[nH]cc(-c6ccc(F)cc6)c(=O)c45)cc3F)ncnc2cc1OCCCN1CCCC1`, for which the figures for the pIC50 in data set [1], in data set [5] and in data set [3] were 6.89, 6.89 and 8.08, respectively.

In the case of `COc1cc2ncnc(Oc3ccc(Nc4nccc5[nH]cc(-c6ccc(F)cc6)c(=O)c45)cc3F)c2cc1OCC(C)(C)O`, the negative logarithm of the IC50 (pIC50) in data set [1] is 7.28; in data set [3], 8.10. The half-life in data set [4] was 4.17 h.

On to `COc1cc2ncnc(Oc3ccc(Nc4nccc5[nH]cc(-c6ccc(F)cc6)c(=O)c45)cc3F)c2cc1OCCCN1CCCC1`, for which the negative-log IC50 (pIC50) in data set [1] is 6.84; in data set [3], 8.09.

Turning to `COc1cc2c(Oc3ccc(Nc4nccc5[nH]cc(-c6ccc(F)cc6)c(=O)c45)cc3F)ncnc2cc1OCCCO`, the negative logarithm of the IC50 (pIC50) in data set [1] was 7.17; in data set [3] it was 7.41.

Turning to `COCCOc1cc2ncnc(Oc3ccc(Nc4nccc5[nH]cc(-c6ccc(F)cc6)c(=O)c45)cc3F)c2cc1OC`, the results for the pIC50 in data set [1] and in data set [3] were 6.85 and 7.38, respectively.

Consider `COc1cc2ncnc(Oc3ccc(Nc4nccc5[nH]cc(-c6ccc(F)cc6)c(=O)c45)cc3F)c2cc1OCCO.Cc1ccc(S(=O)(=O)O)cc1`, for which the figures for the negative logarithm of the IC50 (pIC50) in data set [1] and in data set [3] were 7.91 and 8.46, respectively. In data set [4], this molecule gave a half-life of 4.68 h.

For the molecule `COc1cc2ncnc(Oc3ccc(Nc4nccc5[nH]c(C)c(-c6ccc(F)cc6)c(=O)c45)cc3F)c2cc1OC`, the figures for the negative-log IC50 (pIC50) in data set [1] and in data set [3] were 6.34 and 6.64, respectively.

`COc1cc2ncnc(Oc3ccc(Nc4nccc5[nH]cc(-c6ccc(F)cc6)c(=O)c45)cc3F)c2cc1OCCCN1CCOCC1`: the pIC50 in data set [1] was 6.92; in data set [3] it was 7.63.

As to `COc1cc2c(Oc3ccc(Nc4nccc5[nH]cc(-c6ccc(F)cc6)c(=O)c45)cc3F)ncnc2cc1OCCCN1CCOCC1`, the pIC50 in data set [1] is 6.64; in data set [3] it was 7.66.

Regarding `O=c1c(-c2ccc(F)cc2)c[nH]c2ccnc(Nc3ccc(Oc4ncnc5cc6c(cc45)OCCOCCOCCO6)c(F)c3)c12`, the negative logarithm of the IC50 (pIC50) in data set [1] is 7.32; in data set [3], 8.02. In data set [4], this molecule returned a half-life of 0.83 h.

For `COc1cc2c(Oc3ccc(Nc4nccc5[nH]cc(-c6ccc(F)cc6)c(=O)c45)cc3F)ncnc2cc1OCCN1CCOCC1`, the pIC50 in data set [3] was 7.61.

With `COCCOc1cc2ncnc(Oc3ccc(Nc4nccc5[nH]cc(-c6ccc(F)cc6)c(=O)c45)cc3F)c2cc1OCCOC`, the negative logarithm of the IC50 (pIC50) is 7.10 in data set [1] and 7.71 in data set [3].

The values are drawn from ChEMBL document CHEMBL4765445, “Structure-activity relationship study of novel quinazoline-based 1,6-naphthyridinones as MET inhibitors with potent antitumor efficacy” (Eur J Med Chem, 2020).
